Results from ChEMBL document CHEMBL2440116, “Structure-activity relationships of 2-aminothiazoles effective against Mycobacterium tuberculosis” (Bioorg Med Chem, 2013).
Converted amounts (≈) assume the structure as drawn.

Experiments:
Format in all cases: functional
[1] = tested on: Mycobacterium tuberculosis; assay: Antitubercular activity against Mycobacterium tuberculosis H37Rv in GAST media with glycerol and alanine after 7 to 14 days by broth microdilution method
[2] = tested on: Mycobacterium tuberculosis; assay: Antitubercular activity against Mycobacterium tuberculosis H37Rv in Middlebrook 7H9 broth with butyrate after 7 to 14 days by broth microdilution method
[3] = tested on: Mycobacterium tuberculosis; assay: Antitubercular activity against Mycobacterium tuberculosis H37Rv in Middlebrook 7H9 broth with glucose after 7 to 14 days by broth microdilution method
Procedure, shortened: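 Broth microdilution of H37Rv in 7H9 with 0.8 g/L NaCl, 5 g/L BSA fraction V, 4 g/L glucose and 0.05% Tyloxapol. Run in quadruplicate from DMSO stocks with DMSO controls; isoniazid positive control.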

SMILES	MIC99 [1] [µM]	MIC99 [2] [µM]	MIC99 [3] [µM]
O=C(Nc1nc(-c2ccccn2)cs1)c1ccco1	1.6 (≈ 0.434 µg/mL)	6.3 (≈ 1.71 µg/mL)	3.1 (≈ 0.841 µg/mL)
O=C(Nc1nc(-c2ccccn2)c[nH]1)c1ccccc1	3.13 (≈ 0.827 µg/mL)	–	25 (≈ 6.61 µg/mL)
CC1CC1C(=O)Nc1nc(-c2ccccn2)cs1 (stereo unspecified)	–	> 50	6.3 (≈ 1.63 µg/mL)
Cc1ccc(Nc2nc(-c3ccccn3)cs2)c(C)c1	6.3 (≈ 1.77 µg/mL)	12.5 (≈ 3.52 µg/mL)	12.5 (≈ 3.52 µg/mL)
FC(F)(F)c1ccccc1Nc1nc(-c2ccccn2)cs1	6.3 (≈ 2.02 µg/mL)	6.3 (≈ 2.02 µg/mL)	12 (≈ 3.86 µg/mL)
O=C(Nc1nc(-c2ccccn2)cs1)c1ccncc1	0.78 (≈ 0.22 µg/mL)	3.1 (≈ 0.875 µg/mL)	1.6 (≈ 0.452 µg/mL)
O=C(Nc1nc(-c2ccccn2)co1)c1ccccc1	25 (≈ 6.63 µg/mL)	–	25 (≈ 6.63 µg/mL)
O=C(Nc1nnc(-c2ccccn2)s1)c1ccccc1F	> 6.25	–	> 6.25
Cc1ccc(Nc2nc(-c3ccccn3)cs2)cc1	6.3 (≈ 1.68 µg/mL)	12.5 (≈ 3.34 µg/mL)	12.5 (≈ 3.34 µg/mL)
FC(F)(F)c1cccc(Nc2nc(-c3ccccn3)cs2)c1	> 12.5	25 (≈ 8.03 µg/mL)	25 (≈ 8.03 µg/mL)
O=C(Nc1nc(-c2ccccn2)cs1)c1cccnc1	> 12.5	3.1 (≈ 0.875 µg/mL)	6.3 (≈ 1.78 µg/mL)
Fc1ccc(Nc2nc(-c3ccccn3)cs2)cc1	12.5 (≈ 3.39 µg/mL)	25 (≈ 6.78 µg/mL)	25 (≈ 6.78 µg/mL)
O=C(Nc1nc(-c2ccccn2)cs1)c1cccs1	–	–	1.6 (≈ 0.46 µg/mL)
O=C(Nc1nc(-c2ccccn2)cs1)c1ccc(Cl)cc1	0.39 (≈ 0.123 µg/mL)	0.78 (≈ 0.246 µg/mL)	1.6 (≈ 0.505 µg/mL)
O=C(Nc1nc(-c2ccccn2)cs1)c1ccccc1[N+](=O)[O-]	0.78 (≈ 0.255 µg/mL)	–	1.6 (≈ 0.522 µg/mL)
O=C(Nc1ccccc1)c1nc(-c2ccccn2)cs1	> 25	–	> 25
Cc1cccc(Nc2nc(-c3ccccn3)cs2)n1	0.78 (≈ 0.209 µg/mL)	3.1 (≈ 0.832 µg/mL)	6.3 (≈ 1.69 µg/mL)
COc1ccc(Nc2nc(-c3ccccn3)cs2)c(OC)c1	> 12.5	6.3 (≈ 1.97 µg/mL)	6.3 (≈ 1.97 µg/mL)

SMILES	MIC99 [1] [µM]	MIC99 [2] [µM]	MIC99 [3] [µM]
O=C(Nc1nnc(-c2ccccn2)o1)c1ccccc1F	6.25 (≈ 1.78 µg/mL)	–	12.5 (≈ 3.55 µg/mL)
O=C(Nc1nc(-c2ccccn2)cs1)c1ccccc1F	1.6 (≈ 0.479 µg/mL)	0.39 (≈ 0.117 µg/mL)	1.6 (≈ 0.479 µg/mL)
CN(C(=O)c1ccccc1)c1nc(-c2ccccn2)cs1	≥ 25	–	> 25
O=C(Nc1nc(-c2ccccn2)cs1)c1ccccc1O	0.19 (≈ 0.0565 µg/mL)	1.6 (≈ 0.476 µg/mL)	1.6 (≈ 0.476 µg/mL)
CCCCCCCCCC(=O)Nc1nc(-c2ccccn2)cs1	1.6 (≈ 0.53 µg/mL)	3.1 (≈ 1.03 µg/mL)	6.3 (≈ 2.09 µg/mL)
FC(F)(F)c1ccc(Nc2nc(-c3ccccn3)cs2)cc1	≥ 12.5	12.5 (≈ 4.02 µg/mL)	25 (≈ 8.03 µg/mL)
c1ccc(Nc2nc(-c3ccccn3)cs2)cc1	12.5 (≈ 3.17 µg/mL)	12.5 (≈ 3.17 µg/mL)	25 (≈ 6.33 µg/mL)
O=C(Nc1nc(-c2cnccn2)cs1)c1ccccc1	> 25	–	> 25
O=C(Nc1cc(-c2ccccn2)cs1)c1ccccc1	12.5 (≈ 3.5 µg/mL)	–	> 25
Cc1cccc(C)c1Nc1nc(-c2ccccn2)cs1	3.1 (≈ 0.872 µg/mL)	12.5 (≈ 3.52 µg/mL)	12.5 (≈ 3.52 µg/mL)
O=C(Nc1nc(-c2ccccn2)cs1)c1cccc([N+](=O)[O-])c1	0.78 (≈ 0.255 µg/mL)	–	1.6 (≈ 0.522 µg/mL)
CCCCCCCC(=O)Nc1nc(-c2ccccn2)cs1	0.78 (≈ 0.237 µg/mL)	6.3 (≈ 1.91 µg/mL)	6.3 (≈ 1.91 µg/mL)
O=C(Nc1nc(-c2ccccn2)cs1)C1CCCC1	–	3.1 (≈ 0.847 µg/mL)	12.5 (≈ 3.42 µg/mL)
O=C(Nc1nc(-c2ccccc2)cs1)c1ccccc1	≥ 25	–	> 25
COc1ccc(OC)c(Nc2nc(-c3ccccn3)cs2)c1	> 12.5	> 50	> 50
O=C(Nc1nc(-c2ccccn2)cs1)C1CCC1	6.3 (≈ 1.63 µg/mL)	6.3 (≈ 1.63 µg/mL)	12.5 (≈ 3.24 µg/mL)
O=C(Nc1nc(-c2ccccn2)cs1)c1ccoc1	–	6.3 (≈ 1.71 µg/mL)	3.1 (≈ 0.841 µg/mL)
O=C(Nc1nc(-c2cscn2)cs1)c1ccccc1	≥ 25	–	> 25
